LEDGF integ inh – blocks HIV-1 LEDGF/p75-dependent DNA integration; AID 743269; actives 0.64% (n = 370,000); inhibition, % at 3.7 µM; TR-FRET IN-LEDGF/p75 DNA integration, Eu/Cy5;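 active means inhibition above the screen-wide mean plus 3 SD, cut at about 13% in these data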;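 further: signal is the Cy5 over europium emission ratio at 671 and 618 nm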
UHRF1 MBD2 ctr – blocks human UHRF1 binding to methylated DNA; actives 0.75% (n = 370,000); Q96T88; inhibition, % at 4.4 µM; UHRF1 binding to methylated oligo, TR-FRET; in the data active means inhibition above about 21%;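 further: UHRF1 SRA domain binding a hemimethylated CpG hairpin DNA probe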
Casp6 inh – caspase-6 (human) enzyme inhibition | inhibition, % at 12.5 µM | AID 686996 | P55212 | actives 0.53% (n = 350,000) | purified caspase-6, Z-VEID-R110 cleavage fluorescence;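 active means mean inhibition across replicates at least about 35%, with every replicate also reaching that limit, limit read from the data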
NSD2 inh – NSD2 (human) methyltransferase inhibition; inhibition, % at 12.5 µM; actives 0.54% (n = 310,000); AID 743445; O96028; NSD2 peptide methylation, AlphaScreen, 120 min; in the data active means inhibition above about 50%
TDP2 inh – blocks human TDP2 phosphodiesterase activity | O95551 | recombinant TDP2, T5PNP hydrolysis, p-nitrophenol absorbance 415 nm | inhibition, % at 12.8 µM | actives 0.34% (n = 370,000) | AID 720702;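 active means inhibition above the mean of all tested compounds plus 3 SD, set per campaign, cut at about 25% in these data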
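Assay system: recombinant human TDP2 / Reagent: T5PNP substrate at 5 mM, a TopII-DNA adduct mimic / Measured by: epi absorbance from released p-nitrophenol / Evaluation: % inhibition relative to enzyme-containing and enzyme-free wells / Control set: enzyme-free and DMSO wells / Replicates: each compound tested once, singlicate / Schedule: enzyme reaction with compound for 2 h at 37 °C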
MBD2 inh – MBD2-methylated oligo binding inhibition; TR-FRET, MBD2 binding to methylated oligonucleotide; Q9UBB5; inhibition, % at 4.4 µM; AID 686964; actives 0.31% (n = 370,000); in the data active means inhibition above about 13%
A number is an active result; - = inactive; . = not tested or not shown. Compounds with a hit are over-represented: about 1.8% of the library has one in this group of screens.

SMILES	LEDGF integ inh	UHRF1 MBD2 ctr	Casp6 inh	NSD2 inh	TDP2 inh	MBD2 inh
Cc1ccc(S(=O)(=O)NC[C@@H]2CC[C@@H]3[C@@H](CN3Cc3cc(-c4ccccc4)on3)O2)cc1	.	.	-	.	.	.
Cc1cc(NS(=O)(=O)c2ccc(NC(=O)COc3ccccc3[N+](=O)[O-])cc2)no1	-	-	73.6	-	-	-
O=C(NC1CCSc2ccccc21)c1cc([N+](=O)[O-])ccc1N1CCOCC1 (stereo not drawn)	14.1	-	-	-	-	-
CCCCn1c(NC(C)=O)c(C#N)c2nc3ccccc3nc21	-	-	.	-	-	-
CCN(CC)CCCNC(=O)c1cc2nc3c(c(C(F)(F)F)n2n1)CCc1ccccc1-3	-	-	-	-	-	-
COc1cc(C(=O)NNC(=O)c2ccc(NC(=O)C(C)(C)C)cc2)cc(OC)c1OC	-	32	-	-	-	-
C[C@@H]1CN([C@H](C)CO)S(=O)(=O)c2ccc(C#CC(C)(C)O)cc2O[C@H]1CN(C)CC1CC1	.	.	-	.	.	.
C(#Cc1ccccc1)C[N+]1(CC#Cc2ccccc2)CCCCC1	-	-	-	-	-	-
O=C(Nc1ccc2c(c1)[C@H]1C[C@H](CC(=O)N3CCCCC3)O[C@H](CO)[C@H]1O2)Nc1ccccc1F	.	.	-	.	.	.
O=C1Nc2ccccc2C1=Nc1cccc([N+](=O)[O-])c1	-	-	-	-	-	-
C[C@H]1CCCCO[C@@H](CN(C)C(=O)c2ccccc2)[C@@H](C)CN([C@@H](C)CO)C(=O)c2cc(NS(=O)(=O)c3ccc(Cl)cc3)ccc2O1	.	.	-	.	.	.
COC(=O)[C@H]1[C@H](CO)[C@H]2Cn3c(cccc3=O)[C@H]2N1CC1CCOCC1	.	.	70	.	.	.
O=C(O)c1sccc1Oc1ccc(NS(=O)(=O)c2cccc(F)c2)cc1	-	31	.	-	-	-
O=C1N=C(N2C=CC(=C3C=CNC=C3)C=C2)/C(=C/N=NC(=O)c2ccccc2O)S1	-	-	35.9	-	-	-
Nc1nc(N)c2cc(CNc3ccc(Cl)c(Cl)c3)ccc2n1	-	22	-	-	-	-
CCOC(=O)c1c(N)sc(C(O)(C(F)(F)F)C(F)(F)F)c1-c1ccc(OC)cc1OC	-	25	-	-	-	-
COC(=O)[C@H]1[C@H](CO)[C@H]2Cn3c(cccc3=O)[C@H]2N1CC1CCCC1	.	.	-	.	.	.
COc1cccc(-c2ccc(C3[C@H]4CNC[C@@H]3N4C(=O)NC3CCCCC3)cc2)c1 (stereo partly drawn)	.	.	-	.	.	.
COc1cc(NC(=O)[C@H]2O[C@@H](n3ccc(N)nc3=O)[C@H](O)[C@@H]2O)cc(OC)c1OC	-	43	-	.	-	-
CCOc1ccc(CCNC(=O)C2CC=CCC2C(=O)OC(C)C)cc1OCC (stereo not drawn)	-	-	.	-	-	-
O=C(Cn1nc(C(F)(F)F)cc1C1CC1)NCc1ccccc1F	-	21	-	-	-	-
NC(=O)Cn1c(=O)n(Cc2ccco2)c(=O)c2c3c(sc21)CCCCC3	-	21	.	-	-	-
C/C(=N\NC(=O)c1ccccc1O)C1CC1	-	-	42	-	-	-
COc1ccc2nccnc2c1[N+](=O)[O-]	-	30	-	-	-	-
C#CCOc1ccc(CNC[C@H]2O[C@@H](n3ccc(N)nc3=O)[C@H](O)[C@@H]2O)cc1	-	-	39	.	-	-
SMILES	LEDGF integ inh	UHRF1 MBD2 ctr	Casp6 inh	NSD2 inh	TDP2 inh	MBD2 inh
O=C(c1cccc(S(=O)(=O)Nc2ccccc2Cl)c1)N1CCCCCC1	-	-	-	-	-	-
CC(C)C(NC(=O)C1CCCCC1)C(=O)NCCc1ccccc1 (stereo not drawn)	-	21	-	.	-	-
O=C(CSc1nnnn1C1CCCCC1)Nc1ccc2c(c1)OCO2	-	21.1	.	-	-	-
CN1C2=N[C@@H](c3ccc(Br)cc3)CC(=O)N2/C(=C\c2ccccc2)[C@@H]1c1ccccc1	-	-	.	.	-	-
Cc1cccc(C)c1NC(=O)CCCN1CC(C)OC(C)C1 (stereo not drawn)	-	-	.	-	-	-
Cc1ccc(C)c(S(=O)(=O)NCc2ccc(C(=O)N3CCN(C)CC3)cc2)c1	-	-	.	-	-	-
O=C(NCc1ccc(Cl)cc1Cl)c1ccc2nc[nH]c2c1	-	-	.	-	-	-
CCS(=O)(=O)N1CCN(c2ccc(S(=O)(=O)N3CCOCC3)cc2)CC1	-	31	-	-	-	-
C[C@@H]1C=C(C(=O)O)O[C@H](OCc2ccc(CO)cc2)C1	-	55	-	.	-	-
